# Source: PubChem
# CSN deneddyl inh: blocks human CSN-mediated cullin deneddylation | 360,000 compounds, 0.38% hits | AID 651999 | inhibition, % at 12.5 µM | Purified CSN, SCF-Nedd8-OG deneddylation, fluorescence polarization | Q92905;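 active = pattern-corrected inhibition above about 35%, with an unprinted fluorescence ratio check between 0.5 and 1.5, limit read from the data, passing the limit was not always enough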;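 note: 0% = enzyme with substrate and 100% = substrate without enzyme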
#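 Test system: Human Csn5 produced in HEK293T cells | Compound: 12.5 µM single point | Times: 90 min, room temperature | Signal: Fluorescence polarization readout | Read-out basis: % inhibition of substrate cleavage by Csn5 | Controls: no-enzyme wells high, enzyme-with-substrate wells low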
# aDG glyco up: increases alpha dystroglycan glycosylation | AID 624168 | 360,000 compounds, 0.22% hits | Pro5-aDG cells, alpha-DG glycosylation AlphaScreen (IIH6); 0% Pro5, 100% B10-LARGE cell signal | activation, % at 10 µM;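 active = activation of at least 8% versus controls, or a plate z-score of at least 8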;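 note: Pro5 are CHO cells carrying HIG-tagged alpha-DG that lacks glycosylation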
# HNF4A DNA FP: change in binding of human HNF4 alpha to DNA; activity change, % at 10 µM; HNF4a-FITC DNA binding, fluorescence polarization, 1 h; 360,000 compounds, 0.3% hits; P41235; in the data active = activity change above about 30%, passing the limit was not always enough
# Target sequence (P41235 whole entry, looked up): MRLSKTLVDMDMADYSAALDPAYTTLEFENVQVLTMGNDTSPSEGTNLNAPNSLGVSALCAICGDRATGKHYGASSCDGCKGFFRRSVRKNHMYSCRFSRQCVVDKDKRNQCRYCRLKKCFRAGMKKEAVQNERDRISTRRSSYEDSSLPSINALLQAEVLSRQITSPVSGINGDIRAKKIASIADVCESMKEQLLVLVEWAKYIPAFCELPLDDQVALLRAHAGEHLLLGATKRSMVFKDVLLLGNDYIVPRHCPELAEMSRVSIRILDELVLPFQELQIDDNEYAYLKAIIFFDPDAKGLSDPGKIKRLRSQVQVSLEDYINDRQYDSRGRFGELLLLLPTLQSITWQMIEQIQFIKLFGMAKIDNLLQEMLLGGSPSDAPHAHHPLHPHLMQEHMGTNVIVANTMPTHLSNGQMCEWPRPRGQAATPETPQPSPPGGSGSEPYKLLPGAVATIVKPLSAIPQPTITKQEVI
# NR1D1 modulator: modulates human Rev-erb alpha binding to DNA; P20393; Rev-erbα–FITC-DNA binding, fluorescence polarization, 90 min; activity, % at 10 µM; 370,000 compounds, 0.79% hits;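 active = activity above about 14%, limit read from the data; passing the limit was not always enough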;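 note: 0% = DMSO wells with 35 nM protein and 100% = DMSO wells with 750 nM protein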
# NR1D1 mod conf: confirmation of modulators of human Rev-erb alpha DNA binding; shares compounds with NR1D1 modulator; Rev-erb alpha FITC-DNA binding, fluorescence polarization, 90 min; activation, % at 25 µM; 3,000 compounds, 61% hits; AID 1259319;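 active = activation at or above a set limit, or at least 3 SD above the negative control mean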;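 note: 0% = 35 nM protein with DMSO and 100% = 750 nM protein high control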
# RORg DNA counter: RORgamma DNA-binding activity, dose-response counter-screen. IC50, µM. purified RORgamma protein-FITC-DNA binding, fluorescence polarization. shares compounds with NR1D1 modulator. AID 1259320. 910 compounds, 8% hits;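 active = Compounds whose fitted half-maximal concentration for disrupting protein-DNA binding is below 10 micromolar; the record names Rev-erb in its text, so the target is in doubt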
# Starred values were filed as active, the others as inactive; i = inactive; x = not tested or not shown. An excerpt weighted towards active compounds, which were near 1.5% of everything screened.
SMILES,CSN deneddyl inh,aDG glyco up,HNF4A DNA FP,NR1D1 modulator,NR1D1 mod conf,others
O=C1CC(c2ccc(O)cc2)Oc2cc(O)ccc21 (stereo not drawn),-2,0,5,-1,x,
O=c1c(=O)n2c(nn1Cc1ccc(F)cc1)sc1ccccc12,2,0,1,33*,20*,
O=C(CCc1ccccc1-c1ccccc1CCNC(=O)COCc1ccccc1)NCc1ccccc1,x,x,x,0,x,
O=C(CCn1c(=O)c2cccn2c2cccnc21)NCc1cccc(Cl)c1,2,0,-2,64*,64*,RORg DNA counter=4.3*
COc1ccccc1N=Nc1ccc(O)c2ncccc12,-6,0,0,7,x,
CS(=O)(=O)N1c2ccccc2C[C@H]1Cc1cc2ccccc2o1,x,x,x,9,x,
O=C(Nc1cnc2sccn2c1=O)c1ccc(Cl)cc1Cl,4,0,-2,5,x,
CCOC(=O)CSc1nc2cc3c(cc2cc1C#N)OCCO3,-2,2,1,75*,31*,RORg DNA counter=0.66*
CCSc1nnc(NC(=O)c2cc3c(s2)CCCC3)s1,6,0,3,33*,38*,RORg DNA counter=>40
COc1cc(C(=O)NCc2ccc(-c3nc4ccccc4s3)cc2)cc(OC)c1OC,-15,0,0,38*,32*,RORg DNA counter=i
Cc1cccc2cc(C(c3nnnn3Cc3ccccc3)N3CCN(c4ccccc4)CC3)c(=O)[nH]c12 (stereo not drawn),-1,0,-3,185*,143*,RORg DNA counter=>40
CCOC(=O)c1c(NC(=O)C2Cc3ccccc3C(=O)O2)sc2c1CCCC2 (stereo not drawn),2,0,2,35*,14*,
COC(=O)CSc1nnc(-c2ccc(NS(=O)(=O)c3ccc(Cl)s3)cc2)o1,x,x,x,1,x,
O=c1c2cc(F)ccc2[nH]c(=S)n1Cc1ccc(F)cc1,-2,0,0,57*,17*,
Cn1nc(C(=O)OCC(=O)NCc2ccc(Cl)cc2Cl)c2ccccc2c1=O,-1,0,0,18*,20*,
COc1ccc2cc(/C=N/NC(=O)CN(c3ccccc3C)S(=O)(=O)c3ccccc3)c(Cl)nc2c1,11,0,15,29*,8,
CC1(C)Oc2ccc(C(=O)NC3CCCC3)cc2NC1=O,x,x,x,-4,x,
Cc1cc(C)c(-c2csc(NC(=O)C3=COCCO3)n2)cc1C,2,0,2,19*,6,
Cc1nn2c3c(cnc2c1-c1ccccc1)C(=O)CC(c1ccccc1)C3 (stereo not drawn),-7,0,0,39*,19*,
O=C1c2ccccc2C(c2nnnn2Cc2ccccc2)N1Cc1ccc(F)cc1 (stereo not drawn),6,0,1,-3,x,
O=C1C(NC(=O)N2c3ccccc3C=Cc3ccccc32)CCCCN1Cc1cccc(C(F)(F)F)c1 (stereo not drawn),x,x,x,-1,x,
COc1ccc(Cl)cc1NC(=O)c1cnc2sccn2c1=O,-5,0,1,33*,32*,
COC(=O)C1CN(CCc2ccccc2)CCS(=O)(=O)N1Cc1ccc(C)cc1 (stereo not drawn),x,x,x,-8,x,
COC(=O)c1ccc(S(=O)(=O)NCCSc2nnc3c4ccccc4n(C)c3n2)cc1,0,0,7,29*,18*,
Cn1c(=O)c(Nc2ccc(Cl)cc2)c2c3c(cccc31)C(=O)c1ccccc1-2,x,x,x,24*,12,
SMILES,CSN deneddyl inh,aDG glyco up,HNF4A DNA FP,NR1D1 modulator,NR1D1 mod conf,others
CCc1ccc(CNCC(=O)N2CCC3(CC2)OCCO3)s1,x,x,x,-2,x,
N#C/C=C/C(=C\Nc1ccc(Cl)cc1)S(=O)(=O)c1ccccc1,3,0,0,-1,x,
COc1cccc2cc(C(=O)N3CC(C)OC(C)C3)c(=O)oc12 (stereo not drawn),-2,0,3,3,x,
c1ccc(-c2nc(N3CCCCCC3)c3ccccc3n2)nc1,-2,0,-4,-3,x,
O=C1C(Cl)=C(NC2CCCCC2)C(=O)N1c1ccc(Cl)cc1,1,4,-3,40*,13,
CC(=O)c1cnc2cc(-c3ccc(Cl)cc3)nn2c1C,2,1,3,28*,10,
Cc1cc2c(s1)c1cnn(Cc3ccccc3F)c(=O)c1n2C,-1,0,-1,33*,18*,
N#Cc1cccc(OC[C@@H](O)CN2CCC(C(O)(c3ccccc3)c3ccccc3)CC2)c1,x,x,x,1,x,
Cc1ccc2c(nc3s/c(=C/c4cccs4)c(=O)n32)c1C,4,0,6,3,x,
CCC(=O)OC1(C)C(=O)C=C2C=C(c3ccsc3)OC=C2C1=O (stereo not drawn),26,0,8,x,x,
COc1cc2c(cc1[N+](=O)[O-])-c1ccc([N+](=O)[O-])cc1C2,0,0,2,90*,12*,
COc1ccc(-n2c(C)cc(C(=O)COC(=O)c3cc(NC(=O)c4cccs4)c(OC)c(OC)c3)c2C)cc1,-2,-1,3,32*,0,
Nc1nc2ccc(Cl)cc2cc1C(=O)NC1CC1,-2,0,-2,2,x,
Cc1ccc2nc(-c3ccc(F)cc3)c(Cc3ccccc3C(F)(F)F)n2c1,2,0,11,17*,-1,
C=CCn1c(SCC(=O)C(C)(C)C)nnc1-c1ccc(Cl)cc1,x,x,x,0,x,
Cc1ccc(CNC(=O)CN(C(=O)C2(C)CC(=O)N=C3C=CC=CN32)c2ccccc2)cc1 (stereo not drawn),2,0,3,-9,x,
Cc1ccc2c(c1C)NC(=O)CC(c1ccccc1O)=N2,0,0,3,204*,140*,RORg DNA counter=>40
COc1ccc(OC)c2c1sc(=NC(=O)C1CCCCC1)n2C,-3,0,2,44*,-15,
COCCn1c(=NC(=O)c2ccc(S(=O)(=O)N3CCc4ccccc4C3)cc2)sc2cc(OC)ccc21,3,0,-2,54*,19*,
COc1ccc(-c2cc(C(=O)Nc3cc(C)on3)no2)cc1OC,7,0,2,36*,29*,
CCOC(=O)N1CCN(C(=O)C[C@@H]2C(=O)N3CCCC4=C3[C@@]2(C(=O)OCC)CCC4)CC1,x,x,x,6,x,
Cc1cccc2cc(C(c3nnnn3Cc3ccccc3)N3CCN(C)CC3)c(=O)[nH]c12 (stereo not drawn),-3,0,3,x,x,
O=S1(=O)C=CCN1Cc1cn(Cc2ccccc2)nn1,x,x,x,-7,x,
COc1cccc(CNC(=O)COC(=O)c2c(NC(C)=O)sc(C)c2C)c1,2,1,0,-6,x,
C[C@@H]1COc2cc(F)ccc2S(=O)(=O)N1C,x,x,x,10,x,
Cc1cc(C)c2c(=O)[nH]c(=O)n(Cc3ccccc3)c2n1,27,0,5,23*,15,
